# RORA act = RORA (human) activation. P35398. CHO-K1 Gal4-RORA LBD luciferase reporter, luminescence; percent increase over mock-subtracted basal signal. activation, % at 10 µM. hit rate 1.5% among 65,000. AID 560;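 active = activation above the mean of all tested compounds plus 3 SD, cut at about 49% in these data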
# M1 antagonist = blocks the rat M1 muscarinic receptor response to acetylcholine; P08482; B-score at 10 µM; AID 628; CHO-M1 cells, Fluo-4 calcium, ACh EC80 antagonist mode; hits give low values; hit rate 3.4% among 64,000;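 active = calcium fluorescence response, raw or row-and-column corrected B-score, differing from the plate sample mean either way at a set confidence level, mostly lower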
# HePTP inhibitor = blocks human HePTP tyrosine phosphatase | P35236 | recombinant HePTP phosphatase activity, OD absorbance | inhibition, % at 20 µM | hit rate 0.64% among 110,000; in the data active = inhibition above about 50%
# SF1 activator = activators of human nuclear receptor SF-1 | Q13285 | CHO-K1 Gal4-SF-1 LBD luciferase reporter; % increase over DMSO SF-1-specific signal | activation, % at 10 µM | hit rate 1.9% among 65,000;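 active = activation above the mean activation of all tested compounds plus 3 SD, cut at about 50% in these data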
# Target sequence (Q13285 whole entry, looked up, the tested form may be a part): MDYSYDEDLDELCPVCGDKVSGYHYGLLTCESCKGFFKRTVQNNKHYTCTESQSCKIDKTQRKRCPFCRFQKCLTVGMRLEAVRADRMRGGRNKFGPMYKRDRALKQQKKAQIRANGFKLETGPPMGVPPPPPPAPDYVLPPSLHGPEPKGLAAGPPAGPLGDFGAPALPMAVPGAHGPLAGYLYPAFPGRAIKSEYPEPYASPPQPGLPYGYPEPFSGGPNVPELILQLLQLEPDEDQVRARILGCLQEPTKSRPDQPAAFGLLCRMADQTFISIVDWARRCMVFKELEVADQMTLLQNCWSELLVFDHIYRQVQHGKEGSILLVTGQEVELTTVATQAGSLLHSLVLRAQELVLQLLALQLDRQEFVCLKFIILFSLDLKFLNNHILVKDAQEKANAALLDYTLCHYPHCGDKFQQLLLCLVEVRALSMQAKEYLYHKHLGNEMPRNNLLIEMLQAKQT
#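 Assay system: CHO-K1 cells co-transfected with Gal4 DBD–human SF-1 LBD, 5xGal4 luciferase reporter / Input: 4,000 cells per well / Incubation: 20 h compound exposure at 37 °C after 1 h cell settling / Detection: SteadyLite luciferase luminescence / Control set: DMSO negative control and −SF1 background wells / Replication: one test per compound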
# D1 mod = allosterically modulates the human D1 dopamine receptor; P21728; HEK293 D1, CRE-luciferase, dopamine EC30 potentiation; actives deviate in either direction; B-score at 10 µM; hit rate 5.9% among 58,000; AID 641;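 active = luminescence count or its row- and column-corrected plate score outside the 99.7% band of the plate's sample wells, on either side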
# M1 agonist = M1 muscarinic receptor agonism; B-score at 10 µM; hit rate 3% among 64,000; CHO-M1 cells, Fluo-4 calcium fluorescence, agonist mode; hits give high values;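 active = fluorescence rise, raw or as B-score row- and column-corrected plate score, outside the 99.7% band of its plate's samples, either direction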
# A number is an active result; – = inactive; · = no result shown; ! = a repeat was not active. Compounds with a hit are over-represented: about 8.2% of the library has one in this group of screens.
SMILES,RORA act,M1 antagonist,HePTP inhibitor,SF1 activator,D1 mod,M1 agonist
CCCc1ccc(Oc2cn[nH]c2-c2ccc(O)cc2O)cc1,–,–,–,–,-4.93,–
Cc1ccc(C2(C)NC(=O)N(Cc3c(C)noc3C)C2=O)cc1 (stereo not given),–,–,–,–,–,–
CC(C)(C)n1ncc2c(=O)n(CC(=O)OCc3ccccc3)cnc21,–,·,·,–,–,·
CCC(=O)Nc1cc(NC(=O)CSc2ncc(-c3ccc(F)cc3)n2Cc2ccco2)ccc1C,54.7,–,–,69.3,–,–
CCOC(=O)C1CCN(c2nc3ccccc3nc2C(C#N)C(=O)NCCc2ccccc2)CC1 (stereo not given),–,–,–,–,–,33
Cc1coc2cc3oc(=O)c4c(c3cc12)CCC4,–,–,–,–,–,–
Cc1cccc(-c2nc(CS(=O)CC(=O)NC3CCCC3)c(C)o2)c1 (stereo not given),–,–,–,–,–,–
CNC(=O)c1ccccc1NC(=O)c1ccc(C)c(S(=O)(=O)N2CCCCC2)c1,–,–,–,–,–,–
Cc1nc2c(sc3nc4c(cc32)COC(C)(C)C4)c(=O)n1CC(=O)NCc1ccco1,101.0,–,–,133.7,–,–
NC1=NC2(CCCCC2)n2c(nc3ccccc32)N1,–,–,–,–,-4.6,–
COc1ccccc1NC(=O)Nc1nnc(C(C)C)s1,–,–,–,52.9,·,–
CCn1c(CC(C)C)n[nH]c1=S,–,–,–,–,–,–
Cc1ccc(Nc2nc(N)nc(CN3CCN(C)CC3)n2)cc1C,–,·,–,–,–,·
O=C(O)c1ccc2c3c(ncnc13)-c1ccccc1C2=O,–,–,–,–,–,–
COc1ccc(NC(=O)CSc2nc3c(cc2C#N)CN(C)CC3)cc1,–,–,–,–,–,–
CCOc1ccccc1NC(=O)c1c(NC(=O)CNCc2ccco2)sc2c1CCC2,–,-8.1,–,–,–,–
O=C(CSc1ccc2nnc(-c3ccc(Cl)cc3)n2n1)N1CCCC1,–,–,–,–,5.64,–
CCOC(=O)c1sc(NC(=O)c2ccc(CC)s2)nc1C,72,–,–,119,–,–
Cc1nc(NC2=NCN(Cc3ccc4c(c3)OCO4)CN2)nc2ccccc12,–,-9.2,–,–,·,–
COc1ccc(C2c3sc(=O)[nH]c3SC3C(=O)N(c4ccccc4)C(=O)C32)cc1 (stereo not given),–,–,–,–,–,–
COc1ccc(-c2nnc(N)s2)cc1,50,–,–,–,–,–
CCOC(=O)CNC(=O)CSc1nc(N)cc(N)n1,–,–,–,–,–,–
Cc1cc(C(=O)CN2C(=O)c3ccccc3C2=O)c(C)n1C1CC1,–,–,–,55.6,–,–
COC(=O)Cc1c(C)c2cc(Cl)c(OC(=O)c3ccco3)cc2oc1=O,–,–,–,–,–,–
CC1(C)Cc2c(sc3nc(SCC#N)n(C4CCCCC4)c(=O)c23)CO1,–,–,–,–,25.7,–
SMILES,RORA act,M1 antagonist,HePTP inhibitor,SF1 activator,D1 mod,M1 agonist
N#CC1(c2c(O)nc3n(c2=O)CCCS3)CCCCC1,–,–,–,–,–,–
CCCCn1c(=O)[nH]c(=O)c2c1nc(CN1C(=O)c3ccccc3S1(=O)=O)n2CCC,–,–,–,–,9.8,–
CN(c1ccccc1)S(=O)(=O)c1cc(C(=O)N2CCN(c3ccccn3)CC2)ccc1Cl,–,–,–,–,-3.27,–
O=C(c1cc(-c2ccc(Cl)cc2Cl)on1)N1CCOCC1,–,–,–,–,-4.56,–
Nc1ccc(-c2nc3c(Cl)c(N)ccc3[nH]2)cc1,–,–,–,–,–,–
COC(=O)C1=C(C)N(C)C(C)=C(C(=O)OC)C1c1ccsc1,–,–,105.1!,–,–,–
CSc1nncn1/N=C/c1ccc([N+](=O)[O-])cc1,·,·,–,·,·,·
O=C(O)CCN1C(=O)/C(=C/c2cn(-c3ccccc3)nc2-c2ccc(Br)cc2)SC1=S,·,·,101.3,·,·,·
COc1ccccc1Oc1coc2cc(O)ccc2c1=O,–,–,–,–,–,–
CN(C)C(=O)Cn1c(SCC(=O)NC2CCCCC2)nc2ccccc21,–,–,–,–,–,–
O=C1NC(=S)N/C1=C/c1ccc(-c2cc([N+](=O)[O-])ccc2Cl)o1,·,·,80.2,·,·,·
CCS(=O)(=O)N1CCN(S(=O)(=O)c2ccc(F)cc2)CC1,–,–,–,–,–,–
O=C(Nc1ccc2c(c1)OCO2)C1CCN(C(=O)CSc2ncnc3ccccc23)CC1,–,–,–,–,·,–
CCc1ccc(NCCC(=O)c2ccc([N+](=O)[O-])cc2)cc1,·,·,–,·,·,·
COc1ccc(C2CC(C(F)(F)F)n3nc(C(=O)Nc4cccc(C(C)O)c4)cc3N2)cc1 (stereo not given),·,·,–,·,·,·
O=C(CSc1nnc(-c2ccc(Cl)s2)o1)N1CCc2ccccc21,–,·,–,–,–,·
CN(C)/C=N/c1cnc(C(=O)c2ccc(Cl)cc2)n1C,75.6,–,–,–,–,–
COc1ccc(-c2cn3c(C)c(C(=O)Nc4ccncc4)sc3n2)cc1,–,–,–,–,-3.34,–
COc1ccc(-c2cc3nc4n(c(=O)c3s2)CCC4)cc1,–,–,–,–,-5.9,–
CCOC(=O)Cn1c(C)nc2c(C(=O)OCC)sc(C)c2c1=O,–,–,–,–,–,–
CCOC(=O)c1nn(-c2ccc3c(c2)CCN3C(C)=O)cc1O,58,–,–,65,·,–
O=C(Nc1cccc2nsnc12)c1ccc2c(c1)OCCO2,69.6,–,–,54.2,·,–
Cc1cc(=O)oc2cc(OC(=O)Cc3ccccc3)ccc12,·,·,–,·,·,·
CC1=NNC(=O)C1CC(=O)N/N=C/c1cccc(OCc2ccccc2)c1 (stereo not given),·,·,–,·,·,·
Cc1cc(C)cc(N(CC(=O)NCc2ccco2)S(=O)(=O)c2ccccc2)c1,·,·,–,·,·,·
SMILES,RORA act,M1 antagonist,HePTP inhibitor,SF1 activator,D1 mod,M1 agonist
C[C@H](NC(=O)NCc1cccs1)C(=O)O,–,–,–,–,–,–
CCc1ccc2oc(-c3cccc(NC(=O)COc4ccc(OC)cc4)c3)nc2c1,·,·,–,·,·,·
COCCCNS(=O)(=O)c1ccccc1,–,–,–,–,–,–
O=C1/C(=C\c2ccco2)CC2CC1C/C(=C/c1ccco1)C2=O,·,·,102.2,·,·,·
COc1ccc(CN2CCCC(C(=O)N(C)Cc3ccccc3)C2)cc1OC (stereo not given),–,–,–,–,–,–
COc1ccc2nc(NC(=O)C3CCN(S(=O)(=O)c4cnc[nH]4)CC3)sc2c1,–,–,–,–,-4.85,–
Cc1nn(C(=O)c2cccs2)c(N)c1-c1ccccc1,56.6,–,–,54.5,–,–
COc1ccc(CNC(=O)CSc2ncn[nH]2)cc1,–,–,–,–,–,–
CCOC(=O)C1=C(C)N=c2s/c(=C\C=C\c3ccccc3)c(=O)n2C1c1ccc(OC(C)=O)cc1 (stereo not given),·,·,–,·,·,·
Cc1ccsc1C=Nc1ccc(-c2ccc([N+](=O)[O-])cc2)cc1,·,·,–,·,·,·
Cc1ccc(N=C2NC(=O)/C(=C/c3ccccc3F)S2)cc1,·,·,92.1,·,·,·

# Source: PubChem (several laboratories)
